Assay outcomes: PubChem, several laboratories
NF-kB neuron act: activators of NF-kB expression in neurons, primary screen, cell-based, HTS; AID 1239, 2008; human neuronal cells, NF-kB reporter expression; stronger effect = higher value; fold change at 12.5 µM; actives 1.6% (n = 190,000); in the data active = fold change above about 3.3
STAT3 act: IL-6 driven STAT3 reporter potentiators, primary screen, U3A cells, luciferase, luminescence, MLSCN library | IL-6 STAT3-luciferase reporter; 100% = signal with IL-6 EC80 alone | activation (% of control), % at 5.6 µM | actives 0.91% (n = 190,000);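 active = activation above the screen-wide mean of compound activation plus 3 SD, cut at about 130% in these data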;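 also: 0% = background luminescence of wells with medium and substrate only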
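Material: human U3A cells carrying STAT3-luciferase construct. Measured by: reporter luminescence signal. Timing: compound 1 h, then IL-6 6 h at 37 °C.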
STAT3 inh: IL-6 driven STAT3 reporter inhibitors, primary screen, U3A cells, luciferase, luminescence, MLSCN library; actives 0.89% (n = 190,000); inhibition, % at 5.5 µM; AID 862, 2007; IL-6 STAT3-luciferase reporter; host cell line lacks STAT1;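 active = inhibition above the mean inhibition across all screened compounds plus 3 SD, cut at about 44% in these data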;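 also: 0% = DMSO only wells and 100% = 100 µM nifuroxazide control wells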
APP 5'UTR act: activators of APP 5'UTR luciferase reporter, primary screen, SH-SY5Y cells; activation, % at 2 µM; actives 1% (n = 190,000); SH-SY5Y APP 5'UTR luciferase reporter, luminescence; zero percent = DMSO vehicle wells; AID 1276, 2008;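 active = activation above a set limit, based on mean plus 3 SD of controls, cut at about 140% in these data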
STAT1 inh: STAT1 signaling inhibitors, primary screen, cell-based, HTS, luciferase reporter | NIH 3T3 STAT1-luciferase reporter, IFN-gamma, luminescence | inhibition, % at 5.5 µM | actives 0.35% (n = 200,000);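 active = inhibition above a set limit, the mean inhibition across all tested compounds plus 3 SD, cut at about 34% in these data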;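 also: 0% = IFN-gamma with DMSO and 100% = IFN-gamma with 300 µM nifuroxazide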
STAT1 act: STAT1 signaling activators, primary screen, cell-based, HTS, luciferase reporter; NIH 3T3 STAT1-luciferase reporter, IFN-gamma, luminescence; 100% = IFN-gamma alone, no compound; activation (% of control), % at 5.5 µM; actives 2.6% (n = 200,000);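 active = activation above the screen-wide mean activation plus 3 SD, cut at about 130% in these data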;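 also: raw ratio to IFN-gamma control signal so 100% means no change and 0% no light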
Starred values were filed as active, the others as inactive; nt = no result given. Only some compounds are listed: those with a hit (about 5.1% of all), similar ones and a draw of the others.

SMILES	NF-kB neuron act	STAT3 act	STAT3 inh	APP 5'UTR act	STAT1 inh	STAT1 act
Oc1ccc(NCc2cccc(OCc3ccc(F)cc3)c2)cc1	1.4	103	0	-3	-34	129*
Cc1ccc(/C=C(\NC(=O)c2ccccc2)C(=O)NCCc2ccccn2)o1	1.4	107	-5	-11	1	99
Cc1cc(C(F)(F)F)nn1CC(=O)NCc1cccs1	1.1	100	3	16	2	97
CN1C(=O)NC(c2cccc(O)c2)C(C(=O)c2cccs2)C1(O)C(F)(F)F (configuration not stated)	1.8	96	7	135*	1	99
C/C(N)=C(/C#N)C(=O)CSc1nc2ccccc2[nH]1	2.1	111	-16	18	-28	126
Clc1ccc(-c2nc3ccncc3[nH]2)cc1	1.3	100	-1	16	-45	141*
CCS(=O)(=O)n1nc(-c2ccco2)nc1N	1.2	99	9	-14	-9	108
COc1ccc2c(c1OC)C(=O)N(c1ccc(C)cc1)C2=O	1.4	103	6	-8	-31	129*
COc1ccc2cc(-c3csc(-c4cccnc4)n3)ccc2c1	2.6	82	26	6	-27	124
CCn1c(COc2cccc(C)c2)nc2ccccc21	1.4	83	23	1	-5	105
Cc1ccc(/C([O-])=C(/C(=S)NCc2ccc3c(c2)OCO3)[n+]2ccc(N(C)C)cc2)c(C)c1	1.1	97	3	-1	-8	108
O=C(Cn1cnc([N+](=O)[O-])n1)NCc1ccccc1	1.1	97	11	31	0	100
CCc1nc2ccccc2c2nc3ccccc3n12	1.2	86	21	-2	3	97
Nc1nnc(-c2ccc(Cl)cc2Cl)s1	2.6	100	5	30	-53	147*
Nc1nc(N2CCN(C(=O)c3ccco3)CC2)nc2ccccc12	1.6	97	7	20	-11	110
COc1ccccc1CNCC(=O)Nc1ccccc1-n1cccc1	1.1	92	14	-10	8	91
Cc1csc(NC(=O)c2ccc(OCC3CCCO3)cc2)n1 (configuration not stated)	4.8*	51	61*	160*	60*	44
Cc1c(C(=O)NCCCn2ccnc2)oc2ccccc12	1.2	117	-13	31	0	100
Cc1cccc(CSc2cn(CC(=O)N3CCOCC3)c3ccccc23)c1	2.2	114	-22	13	-32	129*
O=C(Nc1ccccc1Cl)c1ccccc1Cc1ccccc1	1.1	105	-5	14	-5	105
Cc1ccc(-c2nc(C)c(C(=O)O)s2)cc1	2.8	86	26	143*	-40	135*
Nc1c(C(=O)c2ccccc2O)cnn1-c1ccc(S(=O)(=O)N2CCOCC2)cc1[N+](=O)[O-]	1.1	101	6	-20	4	95
CCOC(=O)c1sc(NC(=O)c2cncc(Br)c2)nc1C	2.5	110	-10	6	-30	126
C/C(N)=C(/C#N)C(=O)COC(=O)c1cc(-c2ccc(Br)cc2)nc2ccccc12	3.6*	79	27	-7	2	98
Cc1nn(CCOc2ccccc2)c(=O)n1-c1c(F)cccc1F	2.4	111	-7	62	-45	140*
CC1CCC/C(=C(\C#N)c2nc(-c3cc4ccccc4oc3=O)cs2)C1 (configuration not stated)	0.8	111	-13	148*	-25	122
CNC(=S)N1N=C(c2ccc(C)cc2)CC1c1ccc(Br)cc1 (configuration not stated)	3.4*	95	12	31	-11	110
